For three compounds, Activity, inhibition and solubility results are on record in ChEMBL document CHEMBL4043303, “Development of Novel Melanocortin Receptor Agonists Based on the Cyclic Peptide Framework of Sunflower Trypsin Inhibitor-1” (J Med Chem, 2018).

For series [1], the target named is T1, Melanocortin receptor 4 (Homo sapiens, UniProt P32245). The series can be described thus: Agonist activity at human MC4R expressed in low doxycyclin-treated HEK293 cell membranes assessed as increase in cAMP production up to 100 uM after 45 mins by HTRF method. The format is functional, cell-based. Summed up: (§1)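 Stable T-REx-293 clones (Zeocin-selected, human receptor cDNA in pcDNA4/TO), receptor expression induced with 0.1 ng/mL doxycycline for 24 h. 1000 cells/well in HBSS with Ca2+/Mg2+, 20 mM HEPES pH 7.4, 0.1% BSA. Stimulation for 45 min at 37 °C with 1 mM IBMX. cAMP read by LANCE HTRF (665/615 nm).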
T1 sequence (P32245 whole entry): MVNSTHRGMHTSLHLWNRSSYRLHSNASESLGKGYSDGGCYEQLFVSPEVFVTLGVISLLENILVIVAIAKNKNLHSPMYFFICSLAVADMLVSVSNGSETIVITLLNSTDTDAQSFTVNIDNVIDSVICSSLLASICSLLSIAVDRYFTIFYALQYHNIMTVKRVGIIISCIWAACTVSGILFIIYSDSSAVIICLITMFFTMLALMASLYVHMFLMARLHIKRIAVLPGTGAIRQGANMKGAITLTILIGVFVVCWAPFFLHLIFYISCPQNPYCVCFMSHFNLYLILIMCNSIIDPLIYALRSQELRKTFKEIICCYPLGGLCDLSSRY

In series [2] the target is T1, Melanocortin receptor 4. Description: Displacement of [125I]-NDP-alpha-MSH from human MC4R LBD expressed in HEK293 cell membranes up to 100 uM incubated for 16 to 23 hrs in dark by scintillation proximity assay. Background: Displacement assays read how much labelled ligand stays bound in the presence of the test substance.
For series [3], the target named is T2, Melanocortin receptor 5 (Homo sapiens, UniProt P33032). Description: Displacement of [125I]-NDP-alpha-MSH from human MC5R LBD expressed in HEK293 cell membranes incubated for 16 to 23 hrs in dark by scintillation proximity assay. The arrangement: concentration or dose not given beside the values. Particulars: concentration not given here.
T2 sequence (P33032 whole entry, the tested form may be a part): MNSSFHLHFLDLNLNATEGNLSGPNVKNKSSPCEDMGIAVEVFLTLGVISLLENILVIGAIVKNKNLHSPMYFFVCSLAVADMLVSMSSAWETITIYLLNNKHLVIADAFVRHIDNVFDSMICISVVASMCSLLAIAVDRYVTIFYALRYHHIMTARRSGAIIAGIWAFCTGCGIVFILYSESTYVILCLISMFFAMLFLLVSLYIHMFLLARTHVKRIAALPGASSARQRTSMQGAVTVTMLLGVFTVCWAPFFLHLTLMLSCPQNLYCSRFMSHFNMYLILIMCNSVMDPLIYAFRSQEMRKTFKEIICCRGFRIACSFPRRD
Series [4] concerns the target T3, Melanocortin receptor 3 (Homo sapiens, UniProt P41968). Description: Agonist activity at human MC3R expressed in low doxycyclin-treated HEK293 cell membranes assessed as increase in cAMP production up to 100 uM after 45 mins by HTRF method. The format is functional, cell-based. Summed up: as §1
In general terms: Cyclic AMP is a second messenger, typically raised through Gs and lowered through Gi signalling.

The target of series [5] is T4, Melanocyte-stimulating hormone receptor (Homo sapiens, UniProt Q01726). The series can be described thus: Displacement of [125I]-NDP-alpha-MSH from human MC1R LBD expressed in HEK293 cell membranes up to 1 uM incubated for 16 to 23 hrs in dark by scintillation proximity assay.
T4 sequence (Q01726 whole entry, looked up, the tested form may be a part): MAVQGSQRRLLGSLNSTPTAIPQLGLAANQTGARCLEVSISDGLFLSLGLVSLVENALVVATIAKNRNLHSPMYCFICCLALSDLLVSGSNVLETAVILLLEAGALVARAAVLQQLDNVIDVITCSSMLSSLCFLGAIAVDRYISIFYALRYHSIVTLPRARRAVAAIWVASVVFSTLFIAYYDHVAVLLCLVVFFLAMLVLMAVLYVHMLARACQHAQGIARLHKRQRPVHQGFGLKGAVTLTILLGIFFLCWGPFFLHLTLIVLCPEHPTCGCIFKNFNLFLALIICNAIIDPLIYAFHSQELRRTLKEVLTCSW
Series [6] addresses T4, Melanocyte-stimulating hormone receptor. The series can be described thus: Agonist activity at human MC1R expressed in low doxycyclin-treated HEK293 cell membranes assessed as increase in cAMP production after 45 mins by HTRF method. The format is functional, cell-based.
The target of series [7] is T1, Melanocortin receptor 4. The series can be described thus: Agonist activity at human MC4R expressed in high doxycyclin-treated HEK293 cell membranes assessed as increase in cAMP production after 15 mins by HTRF method. The format is functional, cell-based. Summed up: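 T-REx-293 cells stably expressing doxycycline-inducible human MC1R, MC3R or MC4R; expression induced 24 h with 0.1 ng/mL (low) or 10 ng/mL (high, MC4R only) doxycycline. 1000 cells/well in HBSS, 20 mM HEPES pH 7.4, 0.1% BSA, 1 mM IBMX; stimulated at 37 °C. Time-resolved FRET cAMP read-out normalized to NDP-α-MSH maximum.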

Series [8] deals with T3, Melanocortin receptor 3. Description: Displacement of [125I]-NDP-alpha-MSH from human MC3R LBD expressed in HEK293 cell membranes incubated for 16 to 23 hrs in dark by scintillation proximity assay. Conditions: concentration not given here. The arrangement: concentration or dose not given beside the values.
Series [9] can be described thus: Solubility of the compound in water at 1 mM. The format is physicochemical. Conditions: buffer, 1000 µM.
The target of series [10] is T3, Melanocortin receptor 3. The series can be described thus: Displacement of [125I]-NDP-alpha-MSH from human MC3R LBD expressed in HEK293 cell membranes up to 100 uM incubated for 16 to 23 hrs in dark by scintillation proximity assay.
Series [11] deals with T4, Melanocyte-stimulating hormone receptor. The series can be described thus: Displacement of [125I]-NDP-alpha-MSH from human MC1R LBD expressed in HEK293 cell membranes incubated for 16 to 23 hrs in dark by scintillation proximity assay. The arrangement: concentration or dose not given beside the values. Conditions: concentration not given here.
Series [12] has as its target T1, Melanocortin receptor 4. The series can be described thus: Displacement of [125I]-NDP-alpha-MSH from human MC4R LBD expressed in HEK293 cell membranes incubated for 16 to 23 hrs in dark by scintillation proximity assay. The arrangement: concentration or dose not given beside the values. Particulars: concentration not given here.
Series [13] deals with T2, Melanocortin receptor 5. The series can be described thus: Displacement of [125I]-NDP-alpha-MSH from human MC5R LBD expressed in HEK293 cell membranes up to 100 uM incubated for 16 to 23 hrs in dark by scintillation proximity assay.
Series [14] has as its target T4, Melanocyte-stimulating hormone receptor. Description: Agonist activity at human MC1R expressed in low doxycyclin-treated HEK293 cell membranes assessed as increase in cAMP production up to 100 uM after 45 mins by HTRF method. The format is functional, cell-based. Summed up: as §1
The target of series [15] is T1, Melanocortin receptor 4. Description: Agonist activity at human MC4R expressed in high doxycyclin-treated HEK293 cell membranes assessed as increase in cAMP production up to 100 uM after 15 mins by HTRF method. The format is functional, cell-based. Summed up: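 Stable T-REx-293 clone expressing human MC4R, induced with 10 ng/mL doxycycline for 24 h. 1000 cells/well in HBSS/20 mM HEPES pH 7.4/0.1% BSA. Stimulation for 15 min at 37 °C with 1 mM IBMX. LANCE HTRF cAMP read-out.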

The target of series [16] is T4, Melanocyte-stimulating hormone receptor. Description: Displacement of [125I]-NDP-alpha-MSH from human MC1R LBD expressed in HEK293 cell membranes up to 100 uM incubated for 16 to 23 hrs in dark by scintillation proximity assay.

Active and inactive are the calls of the source. No cut-off for these calls is given here.

T3 sequence (P41968 whole entry): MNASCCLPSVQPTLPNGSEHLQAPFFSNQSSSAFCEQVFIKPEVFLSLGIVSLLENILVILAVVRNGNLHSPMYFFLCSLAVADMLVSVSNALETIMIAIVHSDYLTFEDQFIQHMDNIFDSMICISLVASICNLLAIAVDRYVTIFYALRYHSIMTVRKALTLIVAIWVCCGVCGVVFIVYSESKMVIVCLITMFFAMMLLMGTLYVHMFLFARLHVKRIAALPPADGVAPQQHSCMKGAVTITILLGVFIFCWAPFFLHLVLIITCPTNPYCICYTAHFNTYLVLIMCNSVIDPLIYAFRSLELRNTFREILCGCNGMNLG

The term inhibition denotes how much of the control response was suppressed. Consider `CC[C@H](C)[C@@H]1NC(=O)[C@@H]2CCCN2C(=O)[C@H](Cc2c[nH]c3ccccc23)NC(=O)[C@H](CCCNC(=N)N)NC(=O)[C@H](Cc2ccccc2)NC(=O)[C@H](Cc2cnc[nH]2)NC(=O)[C@H]([C@@H](C)O)NC(=O)[C@@H]2CSSC[C@H](NC1=O)C(=O)N[C@@H](Cc1ccccc1)C(=O)N1CCC[C@H]1C(=O)N[C@@H](CC(=O)O)C(=O)NCC(=O)N[C@@H](CCCNC(=N)N)C(=O)N2`, for which the result on Melanocortin receptor 4 [1] and at Melanocortin receptor 3 [4] was inactive. Moreover, the inhibition entry (on Melanocortin receptor 4 [2]; in series [5]) was “inactive” in each case. In addition, the inhibition at Melanocortin receptor 5 [3] and on Melanocortin receptor 3 [8] was 100% in each case. The Activity (in [6]; on Melanocortin receptor 4 [7]) was 100% throughout. Moreover, in [9], the solubility result is given as “Soluble”.
As for `CC[C@H](C)[C@@H]1NC(=O)[C@@H]2CCCN2C(=O)[C@H](Cc2c[nH]c3ccccc23)N(C)C(=O)[C@H](CCCNC(=N)N)N(C)C(=O)[C@@H](Cc2ccccc2)NC(=O)[C@H](Cc2cnc[nH]2)N(C)C(=O)[C@H]([C@@H](C)O)NC(=O)[C@@H]2CSSC[C@H](NC1=O)C(=O)N[C@@H](Cc1ccccc1)C(=O)N1CCC[C@H]1C(=O)N[C@@H](CC(=O)O)C(=O)NCC(=O)N[C@@H](CCCNC(=N)N)C(=O)N2`, the result on Melanocortin receptor 4 [1] and on Melanocortin receptor 3 [4] was inactive. Also, the inhibition (on Melanocortin receptor 5 [3]; in series [11]; on Melanocortin receptor 4 [12]) was 100% each time. The Activity (in [6]; at Melanocortin receptor 4 [7]) was 100% each time. The inhibition entry at Melanocortin receptor 3 [10] was “inactive”. The solubility result in series [9] was “Soluble”.
`CC[C@H](C)[C@@H]1NC(=O)[C@@H]2CCCN2C(=O)[C@@H]2CCCN2C(=O)[C@H]([C@@H](C)CC)NC(=O)[C@H](CO)NC(=O)[C@H](CCCCN)NC(=O)[C@H]([C@@H](C)O)NC(=O)[C@@H]2CSSC[C@H](NC1=O)C(=O)N[C@@H](Cc1ccccc1)C(=O)N1CCC[C@H]1C(=O)N[C@@H](CC(=O)O)C(=O)NCC(=O)N[C@@H](CCCNC(=N)N)C(=O)N2`: the outcome (at Melanocortin receptor 4 [1]; at Melanocortin receptor 3 [4]; in [14]; at Melanocortin receptor 4 [15]) was inactive. Further, the inhibition result (at Melanocortin receptor 4 [2]; at Melanocortin receptor 5 [13]; at Melanocortin receptor 3 [10]; in series [16]) was “inactive” throughout. The solubility entry in series [9] is listed as “Soluble”.
